For orientation: IC50 means the midpoint of a concentration-inhibition curve.

This note sets out measurements from ChEMBL document CHEMBL1772963, “Isolation and structure of homotemsirolimuses A, B, and C” (J Nat Prod, 2011).

The subject of one test is LNCaP. Description: Antiproliferative activity against human LNCAP cells after 3 days by MTS assay. The settings on record: 72 h. The test is classed as functional, cell-based. In outline:
(§1)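 Cells seeded in 96-well plates for 24 h, then treated with vehicle or a range of compound doses for 3 days. Viable cell density read by MTS assay. IC50 taken from plots of percent inhibition versus vehicle control.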

The nature of test [1]: Antiproliferative activity against human MDA468 cells after 3 days by MTS assay. The settings on record: MDA-MB-468, 72 h. The test is classed as functional, cell-based. In outline: as §1
(Tetrazolium assays rely on reduction of a dye to a coloured formazan, in cell work by metabolically active cells.)

In test [2] the target is Serine/threonine-protein kinase mTOR (Homo sapiens, UniProt P42345). Briefly: Inhibition of FKBP12-independent human recombinant mTOR expressed in HEK293 cells using His6-S6K1 as a substrate by DELFIA assay. Format: cell-based. Summed up: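 Recombinant mTOR kinase activity measured with no FKBP12 present, with vehicle or a range of compound doses. IC50 derived by plotting percent inhibition relative to control.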

On to `CC[C@@H]1/C=C(\C)[C@@H](O)[C@@H](OC)C(=O)[C@H](C)C[C@H](C)/C=C/C=C/C=C(\C)[C@@H](OC)C[C@@H]2CC[C@@H](C)[C@@](O)(O2)C(=O)C(=O)N2CCCC[C@H]2C(=O)O[C@H]([C@H](C)C[C@@H]2CC[C@@H](OC(=O)C(C)(CO)CO)[C@H](OC)C2)CC1=O` [HOMOTEMSIROLIMUS C], for which the values for the 50% inhibitory concentration (IC50) (in the test on LNCaP; in test [1]; in test [2]) were 8 nM, 5 nM and 2100 nM, respectively.
For `CO[C@H]1C[C@@H]2CC[C@@H](C)[C@@](O)(O2)C(=O)C(=O)N2CCCC[C@H]2C(=O)O[C@H]([C@H](C)C[C@@H]2CC[C@@H](OC(=O)C(C)(CO)CO)[C@H](OC)C2)CC(=O)[C@H](C)/C=C(\C)[C@@H](O)[C@@H](OC)C(=O)[C@H](C)C[C@H](C)/C=C/C=C/C=C/1C` [TEMSIROLIMUS], the half-maximal inhibitory concentration (IC50) is 0.5 nM with LNCaP, 8 nM in test [1] and 1760 nM in test [2].
Consider `CC[C@@H]1CC[C@H]2C[C@H](OC)/C(C)=C/C=C/C=C/[C@@H](C)C[C@@H](C)C(=O)[C@H](OC)[C@H](O)/C(C)=C/[C@@H](C)C(=O)C[C@@H]([C@H](C)C[C@@H]3CC[C@@H](OC(=O)C(C)(CO)CO)[C@H](OC)C3)OC(=O)[C@@H]3CCCCN3C(=O)C(=O)[C@]1(O)O2` [HOMOTEMSIROLIMUS A], for which the IC50 amounted to 2.5 nM with LNCaP, 1 nM in test [1] and 1800 nM in test [2].
For the compound `CC[C@@H]1/C=C/C=C/C=C(\C)[C@@H](OC)C[C@@H]2CC[C@@H](C)[C@@](O)(O2)C(=O)C(=O)N2CCCC[C@H]2C(=O)O[C@H]([C@H](C)C[C@@H]2CC[C@@H](OC(=O)C(C)(CO)CO)[C@H](OC)C2)CC(=O)[C@H](C)/C=C(\C)[C@@H](O)[C@@H](OC)C(=O)[C@H](C)C1` [HOMOTEMSIROLIMUS B], the concentration for half-maximal inhibition (IC50) in the test with LNCaP was determined as 13 nM; in test [1], 5 nM; in test [2], 2500 nM.
